Laboratory results taken from ChEMBL document CHEMBL4673221, “Furanoflavones pongapin and lanceolatin B blocks the cell cycle and induce senescence in CYP1A1-overexpressing breast cancer cells” (Bioorg Med Chem, 2018).
Activity calls are given as the source filed them. No cut-off for these calls is given here.

Legend:
CYP1A1 [1] = biological target: T1, CYP1A1 (Homo sapiens, UniProt P04798); assay: Inhibition of human CYP1A1 expressed in human HEK293 cells at 10 uM using 7-ethoxyresorufin as substrate preincubated for 30 mins followed by substrate additon and measured after 60 mins by fluorescence based assay relative to control; type: cell-based; details: HEK293 cells expressing human CYP1A1, probe 7-ethoxyresorufin, time 90 min
T1 sequence (P04798 whole entry): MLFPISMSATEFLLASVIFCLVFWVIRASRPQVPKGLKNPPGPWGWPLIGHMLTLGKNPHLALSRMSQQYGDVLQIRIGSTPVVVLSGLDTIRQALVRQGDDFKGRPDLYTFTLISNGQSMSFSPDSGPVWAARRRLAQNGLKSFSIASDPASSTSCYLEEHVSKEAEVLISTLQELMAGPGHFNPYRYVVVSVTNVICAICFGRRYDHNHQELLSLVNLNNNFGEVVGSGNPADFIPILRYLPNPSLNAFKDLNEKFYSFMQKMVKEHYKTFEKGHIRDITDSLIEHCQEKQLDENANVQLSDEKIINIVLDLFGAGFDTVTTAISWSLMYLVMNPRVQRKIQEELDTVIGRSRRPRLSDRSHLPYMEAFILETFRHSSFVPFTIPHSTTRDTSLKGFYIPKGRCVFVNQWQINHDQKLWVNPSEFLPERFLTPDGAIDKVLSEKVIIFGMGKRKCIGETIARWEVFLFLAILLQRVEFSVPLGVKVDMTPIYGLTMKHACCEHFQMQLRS
How it was run: (§1)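 The assay used live recombinant human HEK293 cells grown in suspension, each cell line expressing a single CYP (CYP1A1 or CYP1B1). Percent inhibition was read at 10 μM, and IC50 values were determined. Values are mean ± SD of three independent experiments. Alpha-naphthoflavone served as the reference inhibitor.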

CYP1A1 [2] = biological target: T1, CYP1A1; assay: Inhibition of human CYP1A1 expressed in sacchrosomes at 10 uM using 7-ethoxyresorufin as substrate by fluorescence based assay relative to control; details: sacchrosomes expressing human CYP1A1, probe 7-ethoxyresorufin
How it was run: (§2)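 Enzymes were microsomal preparations isolated from recombinant baker's yeast (Sacchrosomes). Compounds were screened at 10 μM for percent inhibition, and IC50 values were also determined. Values are mean ± SD of three independent experiments. Alpha-naphthoflavone served as the positive control.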

Cytochrome P450 1B1 [3] = biological target: T2, Cytochrome P450 1B1 (Homo sapiens, UniProt Q16678); assay: Inhibition of human CYP1B1 expressed in human HEK293 cells using 7-ethoxyresorufin as substrate preincubated for 30 mins followed by substrate additon and measured after 60 mins by fluorescence based assay; type: ADME, cell-based; how it was run: as §1
T2 sequence (Q16678 whole entry): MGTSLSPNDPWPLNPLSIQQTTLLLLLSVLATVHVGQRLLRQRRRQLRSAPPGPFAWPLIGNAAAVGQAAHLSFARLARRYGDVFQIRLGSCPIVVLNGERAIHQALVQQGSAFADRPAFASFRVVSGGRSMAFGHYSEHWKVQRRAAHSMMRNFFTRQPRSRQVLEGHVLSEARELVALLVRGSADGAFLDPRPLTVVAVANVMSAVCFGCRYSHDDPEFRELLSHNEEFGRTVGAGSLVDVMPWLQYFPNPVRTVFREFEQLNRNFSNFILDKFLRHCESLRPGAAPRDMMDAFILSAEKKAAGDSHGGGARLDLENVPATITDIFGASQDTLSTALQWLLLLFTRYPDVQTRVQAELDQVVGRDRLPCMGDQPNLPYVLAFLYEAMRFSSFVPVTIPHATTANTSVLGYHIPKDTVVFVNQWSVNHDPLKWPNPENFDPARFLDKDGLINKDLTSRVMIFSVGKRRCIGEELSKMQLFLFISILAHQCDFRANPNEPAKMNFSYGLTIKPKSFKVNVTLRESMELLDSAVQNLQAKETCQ

Cytochrome P450 1A1 [4] = biological target: T3, Cytochrome P450 1A1 (Homo sapiens, UniProt P04798); assay: Inhibition of human CYP1A1 expressed in human HEK293 cells using 7-ethoxyresorufin as substrate preincubated for 30 mins followed by substrate additon and measured after 60 mins by fluorescence based assay; type: cell-based; how it was run: as §1
T3 sequence (P04798 whole entry): T1 sequence (P04798 whole entry)

Cytochrome P450 1B1 [5] = biological target: T2, Cytochrome P450 1B1; assay: Inhibition of human CYP1B1 expressed in sacchrosomes using 7-ethoxyresorufin as substrate by fluorescence based assay; type: ADME; how it was run: as §2
Cytochrome P450 1A1 [6] = biological target: T3, Cytochrome P450 1A1; assay: Inhibition of human CYP1A1 expressed in sacchrosomes using 7-ethoxyresorufin as substrate by fluorescence based assay; how it was run: as §2
Cytochrome P450 1A1 [7] = biological target: T3, Cytochrome P450 1A1; assay: Inhibition of human CYP1A1 expressed in HEK293 cells assessed as reduction in CYP1A1 mediated […] induced-toxicity by measuring EC50 at 3 times of IC50 concentration by MTT assay relative to control; type: cell-based; design: scale not given: the % may be the effect or the level left
How it was run: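 Adherent HEK293 cells transfected with pcDNA3.1/hCYP1A1 were exposed to B[a]P over 0.05–100 µM, with inhibitor at 3x its IC50 from the suspension HEK293-CYP1A1 assay. The EC50 of B[a]P for cell growth inhibition was derived. Cells transfected with empty plasmid were used for comparison. Values are mean and SD of three independent experiments.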

MCF7 [8] = assay: Induction of cell cycle arrest in human MCF7 over expressing CYP1A cells assessed as accumulation at G2/M phase incubated for 24 hrs by PI staining based flow cytometric analysis (reference value: 22.6%); type: functional
MCF7 [9] = assay: Induction of cell cycle arrest in human MCF7 over expressing CYP1A cells assessed as accumulation at S phase incubated for 24 hrs by PI staining based flow cytometric analysis (reference value: 20.1%); type: functional
MCF7 [10] = assay: Induction of cell cycle arrest in human MCF7 over expressing CYP1A cells assessed as accumulation at G0/G1 phase incubated for 24 hrs by PI staining based flow cytometric analysis (Rvb =54.3 %); type: functional
MCF7 [11] = assay: Cell cycle arrest in human MCF-7 cells over expressing CYP1A1 assessed as down regulation of CyclinD1 after 24 hrs by western blotting assay; type: functional, cell-based
How it was run: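 Cyclin D1 was detected by Western blot, with β-tubulin as loading control. Untreated cells served as control.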

MCF7 [12] = assay: Antiproliferative activity against human MCF-7 cells overexpressing CYP1A1 assessed as reduction in cell viability; type: functional, cell-based
How it was run: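 MCF-7 cells transfected with pcDNA3.1/CYP1A1 and selected in G418 (1 mg/mL, then […]) to give the stable MCF7-1A1 line. CYP1A1 expression was confirmed by Western blot and 7-ethoxyresorufin enzyme assay. The line was subcloned repeatedly. The reported value is the EC50 for inhibition of proliferation.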

Row | Structure (SMILES) | inhibition at 1 h, 10 µM (CYP1A1 [1]) [%] | inhibition at 10 µM (CYP1A1 [2]) [%] | IC50 (Cytochrome P450 1B1 [3]) [µM] | IC50 (Cytochrome P450 1A1 [4]) [µM] | IC50 (Cytochrome P450 1B1 [5]) [µM] | IC50 (Cytochrome P450 1A1 [6]) [µM] | EC50 (MCF7 [12]) [µM] | Activity (Cytochrome P450 1A1 [7]) [%] | Activity (MCF7 [8]) [%] | Activity (MCF7 [9]) [%] | Activity (MCF7 [10]) [%] | Activity (MCF7 [11])
1 | COc1c(-c2cc(-c3ccccc3)nn2-c2ccc(C#N)cc2)ccc2occc12 | > 84 | > 70 | 25.5 | 8.6 | 6.2 | 6.8 | – | – | – | – | – | –
2 | COc1c(-c2cc(-c3ccccc3)n(-c3ccc(C#N)cc3)n2)ccc2occc12 | > 84 | > 70 | 5.7 | 0.49 | > 20 | 0.28 | – | 91 | – | – | – | –
3 | O=c1cc(-c2ccccc2)oc2c1ccc1ccccc12 [ALPHA-NAPHTHOFLAVONE] | – | – | – | – | – | – | > 20 | – | 20.5 | 24.1 | 55.4 | Active
4 | O=c1cc(-c2cccc(O)c2)oc2c1ccc1occc12 | – | – | 1.2 | 0.24 | 3.8 | 0.69 | – | – | – | – | – | –
5 | COc1c(-c2cc(-c3ccccc3)nn2-c2ccccc2[N+](=O)[O-])ccc2occc12 | – | 31.6 | – | – | – | – | – | – | – | – | – | –
6 | COc1c(-c2ccccc2)oc2c(ccc3occc32)c1=O [KARANJIN] | – | – | 0.03 | 0.03 | 4.1 | 2.7 | – | – | – | – | – | –

Second part, led by results:

Row | inhibition at 1 h, 10 µM (CYP1A1 [1]) [%] | inhibition at 10 µM (CYP1A1 [2]) [%] | IC50 (Cytochrome P450 1B1 [3]) [µM] | IC50 (Cytochrome P450 1A1 [4]) [µM] | IC50 (Cytochrome P450 1B1 [5]) [µM] | IC50 (Cytochrome P450 1A1 [6]) [µM] | EC50 (MCF7 [12]) [µM] | Structure (SMILES) | Activity (Cytochrome P450 1A1 [7]) [%] | Activity (MCF7 [8]) [%] | Activity (MCF7 [9]) [%] | Activity (MCF7 [10]) [%] | Activity (MCF7 [11])
7 | – | – | 1.5 | 0.48 | 0.6 | 0.28 | – | COc1c(C(=O)/C=C(\O)c2ccc3c(c2)OCO3)ccc2occc12 [OVALITENONE] | – | – | – | – | –
8 | – | – | 4.5 | 4.4 | 3.9 | 2.4 | – | COc1c(C(=O)/C=C(\O)c2ccccc2)ccc2occc12 [PONGAMOL] | 73 | – | – | – | –
9 | – | – | 6.8 | 6.4 | 3.4 | 8.2 | – | O=c1cc(-c2ccc3c(c2)OCO3)oc2c1ccc1occc12 [PONGAGLABRONE] | – | – | – | – | –
